Converted amounts (≈) assume the structure as drawn.
How the values were obtained:
Type in all cases: functional
[1] = test system: Providencia stuartii; experiment: Antimicrobial activity against Providencia stuartii 6858 strain expressing beta-lactamase VIM-19 by microdilution method
In short: (§1)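 Clinical isolates from intensive care patients. MICs by dilution on Mueller-Hinton agar, inoculum 10^4 CFU per spot, read after growth and interpreted by CA-SFM guidelines. Where the line names an inhibitor, it was held at a fixed level: clavulanic acid 2 μg/ml, tazobactam 4 μg/ml, or EDTA 0.4 mM.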

[2] = test system: Klebsiella pneumoniae; experiment: Antimicrobial activity against Klebsiella pneumoniae 6828 strain expressing beta-lactamase VIM-19 by microdilution method; in short: as §1
[3] = test system: Escherichia coli; experiment: Antimicrobial activity against Escherichia coli DH5alpha harbouring plasmid BK-VIM-19 expressing beta-lactamase VIM-19 by microdilution method
In short: (§2)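 MIC by dilution on Mueller-Hinton agar, inoculum 10^4 CFU per spot, interpreted by CA-SFM guidelines. Inhibitor combinations where tested: clavulanic acid 2 μg/ml, tazobactam 4 μg/ml, EDTA 0.4 mM. Transconjugants came from rifampin-resistant E. coli C600 selected on rifampin 300 μg/ml plus cefotaxime 0.5 μg/ml. Transformants came from electroporation into E. coli DH5α selected on cefotaxime 0.5 μg/ml.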

[4] = test system: Escherichia coli; experiment: Antimicrobial activity against Escherichia coli C600 2878 transconjugate expressing beta-lactamase VIM-19 by microdilution method; in short: as §2
[5] = test system: Escherichia coli; experiment: Antimicrobial activity against Escherichia coli 2603 strain expressing beta-lactamase VIM-19 by microdilution method; in short: as §1
[6] = test system: Escherichia coli; experiment: Antimicrobial activity against Escherichia coli harbouring plasmid BK-CMV expressing beta-lactamase VIM-19 by microdilution method; in short: as §2
[7] = test system: Escherichia coli; experiment: Antimicrobial activity against Escherichia coli DH5alpha 2878 transformant expressing beta-lactamase VIM-19 by microdilution method; in short: as §2
[8] = test system: Escherichia coli; experiment: Antimicrobial activity against Escherichia coli 138 expressing beta-lactamase VIM-19 by microdilution method; in short: as §1
[9] = test system: Klebsiella pneumoniae; experiment: Antimicrobial activity against Klebsiella pneumoniae 2878 strain expressing beta-lactamase VIM-19 by microdilution method; in short: as §1
[10] = test system: Providencia stuartii; experiment: Antimicrobial activity against Providencia stuartii 6858 strain expressing beta-lactamase VIM-19 by microdilution method in presence of 0.4 mM EDTA; in short: as §1
[11] = test system: Escherichia coli; experiment: Antimicrobial activity against Escherichia coli DH5alpha 2878 transformant expressing beta-lactamase VIM-19 by microdilution method in presence of 0.4 mM EDTA; in short: as §2
[12] = test system: Klebsiella pneumoniae; experiment: Antimicrobial activity against Klebsiella pneumoniae 2878 strain expressing beta-lactamase VIM-19 […] in presence of 0.4 mM EDTA
[13] = test system: Escherichia coli; experiment: Antimicrobial activity against Escherichia coli harbouring plasmidBK-CMV expressing beta-lactamase VIM-19 […] in presence of 0.4 mM EDTA
[14] = test system: Escherichia coli; experiment: Antimicrobial activity against Escherichia coli C600 2878 transconjugate expressing beta-lactamase VIM-19 by microdilution method in presence of 0.4 mM EDTA
In short: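 Rifampin-resistant E. coli C600 recipient mated with the clinical strain. Transconjugants were selected on agar with rifampin 300 μg/ml plus cefotaxime 0.5 μg/ml. MICs by dilution on Mueller-Hinton agar, inoculum 10^4 CFU per spot, CA-SFM interpretation. Inhibitor at a fixed level: clavulanic acid 2 μg/ml or EDTA 0.4 mM.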

[15] = test system: Escherichia coli; experiment: Antimicrobial activity against Escherichia coli 138 expressing beta-lactamase VIM-19 by microdilution method in presence of 0.4 mM EDTA; in short: as §2
[16] = test system: Escherichia coli; experiment: Antimicrobial activity against Escherichia coli DH5alpha harbouring plasmid BK-VIM-19 expressing beta-lactamase VIM-19 by microdilution method in presence of 0.4 mM EDTA; in short: as §2
[17] = test system: Klebsiella pneumoniae; experiment: Antimicrobial activity against Klebsiella pneumoniae 6828 strain expressing beta-lactamase VIM-19 by microdilution method in presence of 0.4 mM EDTA; in short: as §1
[18] = test system: Escherichia coli; experiment: Antimicrobial activity against Escherichia coli 2603 strain expressing beta-lactamase VIM-19 by microdilution method in presence of 0.4 mM EDTA; in short: as §1
[19] = test system: Escherichia coli; experiment: Antimicrobial activity against Escherichia coli 2603 strain expressing beta-lactamase VIM-19 […] in presence of 4 ug/ml Tazobactam
[20] = test system: Providencia stuartii; experiment: Antimicrobial activity against Providencia stuartii 6858 strain expressing beta-lactamase VIM-19 by microdilution method in presence of 4 ug/ml Tazobactam; in short: as §1
[21] = test system: Klebsiella pneumoniae; experiment: Antimicrobial activity against Klebsiella pneumoniae 2878 strain expressing beta-lactamase VIM-19 by microdilution method in presence of 4 ug/ml Tazobactam; in short: as §1
[22] = test system: Escherichia coli; experiment: Antimicrobial activity against Escherichia coli C600 2878 transconjugate expressing beta-lactamase VIM-19 by microdilution method in presence of 4 ug/ml Tazobactam; in short: as §2
[23] = test system: Klebsiella pneumoniae; experiment: Antimicrobial activity against Klebsiella pneumoniae 6828 strain expressing beta-lactamase VIM-19 […] in presence of 4 ug/ml Tazobactam
[24] = test system: Escherichia coli; experiment: Antimicrobial activity against Escherichia coli 138 expressing beta-lactamase VIM-19 by microdilution method in presence of 4 ug/ml Tazobactam; in short: as §2
[25] = test system: Escherichia coli; experiment: Antimicrobial activity against Escherichia coli harbouring plasmidBK-CMV expressing beta-lactamase VIM-19 […] in presence of 4 ug/ml Tazobactam
[26] = test system: Escherichia coli; experiment: Antimicrobial activity against Escherichia coli DH5alpha 2878 transformant expressing beta-lactamase VIM-19 […] in presence of 4 ug/ml Tazobactam
[27] = test system: Escherichia coli; experiment: Antimicrobial activity against Escherichia coli DH5alpha harbouring plasmid BK-VIM-19 expressing beta-lactamase VIM-19 by microdilution method in presence of 4 ug/ml Tazobactam; in short: as §2

| SMILES | MIC [1] | MIC [2] | MIC [3] | MIC [4] | MIC [5] | MIC [6] | MIC [7] | MIC [8] | MIC [9] | MIC [10] | MIC [11] | MIC [12] | MIC [13] | MIC [14] | MIC [15] | MIC [16] | MIC [17] | MIC [18] | other results |
| --- | --- | --- | --- | --- | --- | --- | --- | --- | --- | --- | --- | --- | --- | --- | --- | --- | --- | --- | --- |
| CO[C@@]1(NC(=O)Cc2cccs2)C(=O)N2C(C(=O)O)=C(COC(N)=O)CS[C@@H]21 [CEFOXITIN] | 128 µg/mL (≈ 299 µM) | 128 µg/mL (≈ 299 µM) | 128 µg/mL (≈ 299 µM) | 128 µg/mL (≈ 299 µM) | 512 µg/mL (≈ 1200 µM) | 4 µg/mL (≈ 9.36 µM) | 256 µg/mL (≈ 599 µM) | 512 µg/mL (≈ 1200 µM) | 512 µg/mL (≈ 1200 µM) |  |  |  |  |  |  |  |  |  |  |
| C[C@@H](O)[C@H]1C(=O)N2C(C(=O)O)=C(S[C@@H]3CN[C@H](C(=O)N(C)C)C3)[C@H](C)[C@H]12 [MEROPENEM] | 8 µg/mL (≈ 20.9 µM) | 4 µg/mL (≈ 10.4 µM) | 8 µg/mL (≈ 20.9 µM) | 1 µg/mL (≈ 2.61 µM) | 8 µg/mL (≈ 20.9 µM) | < 0.12 µg/mL | 8 µg/mL (≈ 20.9 µM) | 16 µg/mL (≈ 41.7 µM) | 32 µg/mL (≈ 83.4 µM) | < 0.12 µg/mL | < 0.12 µg/mL | < 0.12 µg/mL | < 0.12 µg/mL | < 0.12 µg/mL | < 0.12 µg/mL | < 0.12 µg/mL | < 0.12 µg/mL | < 0.12 µg/mL |  |
| CCN1CCN(C(=O)N[C@@H](C(=O)N[C@@H]2C(=O)N3[C@@H]2SC(C)(C)[C@@H]3C(=O)O)c2ccccc2)C(=O)C1=O [PIPERACILLIN] | 256 µg/mL (≈ 495 µM) | 1020 µg/mL (≈ 1980 µM) | 512 µg/mL (≈ 989 µM) | 512 µg/mL (≈ 989 µM) | > 2050 µg/mL | 2 µg/mL (≈ 3.86 µM) | 1020 µg/mL (≈ 1980 µM) | > 2050 µg/mL | 2050 µg/mL (≈ 3960 µM) |  |  |  |  |  |  |  |  |  | MIC [19]: 1020 µg/mL; MIC [20]: 256 µg/mL; MIC [21]: 2050 µg/mL; MIC [22]: 512 µg/mL; MIC [23]: 1020 µg/mL; MIC [24]: 2050 µg/mL; MIC [25]: 2 µg/mL; MIC [26]: 1020 µg/mL; MIC [27]: 512 µg/mL |
| C[C@H]1[C@H](NC(=O)/C(=N\OC(C)(C)C(=O)O)c2csc(N)n2)C(=O)N1S(=O)(=O)O [AZTREONAM] | 2 µg/mL (≈ 4.59 µM) | 8 µg/mL (≈ 18.4 µM) |  |  | 64 µg/mL (≈ 147 µM) |  | 16 µg/mL (≈ 36.7 µM) | 128 µg/mL (≈ 294 µM) | 16 µg/mL (≈ 36.7 µM) |  | 16 µg/mL | 16 µg/mL |  | 4 µg/mL | 128 µg/mL |  | 8 µg/mL | 64 µg/mL |  |
| C[C@@H](O)[C@H]1C(=O)N2C(C(=O)O)=C(S[C@@H]3CN[C@H](C(=O)Nc4cccc(C(=O)O)c4)C3)[C@H](C)[C@H]12 | 32 µg/mL (≈ 67.3 µM) | 16 µg/mL (≈ 33.6 µM) | 4 µg/mL (≈ 8.41 µM) | 1 µg/mL (≈ 2.1 µM) | 16 µg/mL (≈ 33.6 µM) | < 0.12 µg/mL | 8 µg/mL (≈ 16.8 µM) | 32 µg/mL (≈ 67.3 µM) | 64 µg/mL (≈ 135 µM) | < 0.12 µg/mL | < 0.12 µg/mL | 0.25 µg/mL | < 0.12 µg/mL | < 0.12 µg/mL | 0.25 µg/mL | < 0.12 µg/mL | < 0.12 µg/mL | < 0.12 µg/mL |  |
| CO/N=C(\C(=O)N[C@@H]1C(=O)N2C(C(=O)O)=C(COC(N)=O)CS[C@H]12)c1ccco1 [CEFUROXIME] | 1020 µg/mL (≈ 2410 µM) | 1020 µg/mL (≈ 2410 µM) | 1020 µg/mL (≈ 2410 µM) | 512 µg/mL (≈ 1210 µM) | > 1020 µg/mL | 4 µg/mL (≈ 9.43 µM) | 1020 µg/mL (≈ 2410 µM) | > 1020 µg/mL | 1020 µg/mL (≈ 2410 µM) |  |  |  |  |  |  |  |  |  |  |
| CO/N=C(\C(=O)N[C@@H]1C(=O)N2C(C(=O)O)=C(COC(C)=O)CS[C@H]12)c1csc(N)n1 [CEFOTAXIME] | 128 µg/mL (≈ 281 µM) | 128 µg/mL (≈ 281 µM) | 128 µg/mL (≈ 281 µM) | 64 µg/mL (≈ 141 µM) | 256 µg/mL (≈ 562 µM) | 0.06 µg/mL (≈ 0.132 µM) | 256 µg/mL (≈ 562 µM) | 512 µg/mL (≈ 1120 µM) | 256 µg/mL (≈ 562 µM) | 2 µg/mL | 1 µg/mL | 4 µg/mL | 0.06 µg/mL | 1 µg/mL | 32 µg/mL | 0.06 µg/mL | 4 µg/mL | 4 µg/mL |  |

From ChEMBL document CHEMBL1212777, “Novel VIM metallo-beta-lactamase variant from clinical isolates of Enterobacteriaceae from Algeria” (2010)
